From ChEMBL document CHEMBL1155225, “Investigation of functionally liver selective glucokinase activators for the treatment of type 2 diabetes” (J Med Chem, 2009) come the findings set out here.

By half-life is commonly meant how long it takes for the measured level to halve. As a reminder, the solubility is how much of the substance goes into solution per volume. The term Cmax denotes the peak of the concentration-time curve. A word on the AUC(0-t): it is exposure summed from dosing to a finite time, without extrapolation to infinity.

Each structure is given as a SMILES string. Activity calls are given as the source filed them. The calls are words filed in the database; no cut-off is given here.

The target in data set [1] is T1, Hexokinase-4 (Homo sapiens) (UniProt P35557).
T1 sequence (whole entry): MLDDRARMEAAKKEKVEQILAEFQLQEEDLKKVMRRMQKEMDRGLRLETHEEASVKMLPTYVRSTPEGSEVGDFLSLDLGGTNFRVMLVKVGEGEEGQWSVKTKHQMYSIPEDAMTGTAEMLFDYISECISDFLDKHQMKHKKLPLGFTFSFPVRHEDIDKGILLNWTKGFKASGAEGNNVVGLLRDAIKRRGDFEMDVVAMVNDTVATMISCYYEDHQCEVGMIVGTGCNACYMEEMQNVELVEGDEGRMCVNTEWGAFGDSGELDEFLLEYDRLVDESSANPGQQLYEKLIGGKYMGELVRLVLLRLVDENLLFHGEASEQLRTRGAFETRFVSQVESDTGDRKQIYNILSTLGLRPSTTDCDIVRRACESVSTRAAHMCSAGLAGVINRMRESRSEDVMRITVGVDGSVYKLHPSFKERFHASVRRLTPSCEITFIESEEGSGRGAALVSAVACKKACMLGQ
In words: Activation of His-tagged human recombinant liver glucokinase expressed in Escherichia coli BL21 (DE3) assessed as drug level required for half-maximal activation. The class given is single protein. Summed up:
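Recombinant human liver GK (aa 17-466), His-tagged, expressed in E. coli BL21 Star (DE3), nickel affinity purified, tag cleaved (GPGSM left), then anion exchange and gel filtration to >95%.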

Data set [2] can be described thus: Metabolic stability in human liver microsomes assessed as half life. The class given is ADME, Microsome. In outline:
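Compound incubated at 1 μM with human liver microsomes plus selected cofactors (NADPH, UDPGA); clearance followed at 4 time points as % test compound remaining, giving half-life.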
(Microsomes from liver hold many membrane-bound enzymes, among them those of drug oxidation.)

Data set [3] can be described thus: Aqueous solubility by HPLC analysis. The class given is physicochemical. The following applies: buffer.
Data set [4] relates to Mus musculus. In words: Reduction in glucose excursion in C57BL/6 mouse at 50 mg/kg, po in microemulsion administered 30 mins before glucose challenge measured at 0.5 hrs postdose by oral glucose tolerance test. The class given is functional, C57BL6. Also on record: scale not given: the % may be the effect or the level left. In outline: (§1)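 C57BL6 mice grouped by matched 0-h plasma glucose; compound given by oral gavage (5 mL/kg) at 50 mg/kg (or 72 mg/kg) in microemulsion (Cremophor RH40, corn oil-monodiglyceride, propylene glycol, ethanol; diluted 2:3 with water) or in water; oral glucose 1 g/kg 30 min later. Blood sampled at 0.5, 1, 2 and 4 h post-dosing for glucose (meter) and insulin; % reduction from control.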

Data set [5] is described as follows: Permeability at 5 to 10 uM at pH 4, 6.8 and 8 by PAMPA. The following applies: pH 4, 6.8, 8, 10 µM. Background: In PAMPA a lipid-coated filter parts donor from acceptor wells.
The nature of data set [6]: Cmax in C57BL/6 mouse plasma at 60 mg/kg. The class given is ADME, organism-based, C57BL6. Also noted: dose 60 mg/kg. Summed up: (§2)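 Normal male-unspecified C57BL6 mice given a single 60 mg/kg dose; plasma, liver, pancreas and muscle sampled over 0-24 h, 3 animals with samples pooled for analysis; Cmax (μM) and AUC0-24h (μM*h) of parent drug reported.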
Data set [7] can be described thus: Cmax in C57BL/6 mouse liver at 60 mg/kg. The class given is ADME, organism-based, C57BL6. Also on record: dose 60 mg/kg. In outline:
as §2

Data set [8] is described as follows: Cmax in C57BL/6 mouse pancreas at 60 mg/kg. The class given is ADME, organism-based, C57BL6. Also noted: dose 60 mg/kg. In outline: as §2
Data set [9] can be described thus: Cmax in C57BL/6 mouse muscle at 60 mg/kg. The class given is ADME, organism-based, C57BL6, Muscle tissue. Also on record: dose 60 mg/kg. In outline:
as §2

The nature of data set [10]: AUC (0 to 24 hrs) in C57BL/6 mouse plasma at 60 mg/kg. Also on record: time < 24 hr, dose 60 mg/kg. The class given is ADME, organism-based, C57BL6. Summed up:
as §2

Data set [11] is described as follows: AUC (0 to 24 hrs) in C57BL/6 mouse liver at 60 mg/kg. Also noted: time < 24 hr, dose 60 mg/kg. The class given is ADME, organism-based, C57BL6. Summed up: as §2
The nature of data set [12]: AUC (0 to 24 hrs) in C57BL/6 mouse pancreas at 60 mg/kg. The class given is ADME, organism-based, C57BL6. Also noted: time < 24 hr, dose 60 mg/kg. Summed up: as §2
Data set [13] can be described thus: AUC (0 to 24 hrs) in C57BL/6 mouse muscle at 60 mg/kg. The class given is ADME, organism-based, C57BL6, Muscle tissue. Also noted: time < 24 hr, dose 60 mg/kg. In outline: as §2
The test system of data set [14] is Mus musculus. In words: Antidiabetic activity in po dosed high fat diet-induced obese C57BL/6 type 2 diabetes mouse model assessed as decrease in glucose excursion administered QD for 4 weeks by intravenous glucose tolerance test. The class given is functional, organism-based. The following applies: C57BL6. Summed up:
(§3)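 Male C57BL6 mice kept on high fat diet dosed orally once daily with vehicle (dH2O) or compound at 30 to 100 mg/kg. Intravenous glucose tolerance test then run; plasma glucose excursion and plasma insulin AUC (0-120 min) calculated; n = 8 mice/group, mean ± SEM, p < 0.05 vs vehicle.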

Data set [15] has as its system Mus musculus. In words: Antidiabetic activity in high fat diet-induced obese C57BL/6 type 2 diabetes mouse model assessed as increase in plasma insulin AUC at 30 mg/kg, po administered QD for 4 weeks by intravenous glucose tolerance test. The class given is functional, organism-based. Also noted: dose 30 mg/kg. The note with it: C57BL6. In outline:
as §3

Data set [16] concerns Mus musculus. In words: Antidiabetic activity in high fat diet-induced obese C57BL/6 type 2 diabetes mouse model assessed as increase in plasma insulin AUC at 100 mg/kg, po administered QD for 4 weeks by intravenous glucose tolerance test. The class given is functional, organism-based. The note with it: C57BL6. Also noted: dose 100 mg/kg. Summed up: as §3
For data set [17], the system named is Mus musculus. In words: Antidiabetic activity in high fat diet-induced obese C57BL/6 type 2 diabetes mouse model assessed as improvement of insulin sensitivity at 30 to 100 mg/kg, po administered QD for 4 weeks by intravenous glucose tolerance test. The class given is functional, organism-based. The note with it: C57BL6. Summed up: as §3
Data set [18] concerns Mus musculus. In words: Antidiabetic activity in high fat diet-induced obese C57BL/6 type 2 diabetes mouse model assessed as improvement of glucose uptake at 30 to 100 mg/kg, po administered QD for 4 weeks by intravenous glucose tolerance test. The class given is functional, organism-based. The following applies: C57BL6. Summed up: as §3
Data set [19] concerns Mus musculus. In words: Antidiabetic activity in high fat diet-induced obese C57BL/6 type 2 diabetes mouse model assessed as reduction of glucose output from liver at 30 to 100 mg/kg, po administered QD for 4 weeks by intravenous glucose tolerance test. The class given is functional, organism-based. The note with it: C57BL6. Summed up: as §3
Data set [20] concerns Mus musculus. In words: Reduction in glucose excursion in C57BL/6 mouse at 50 mg/kg, po in water administered 30 mins before glucose challenge measured at 0.5 hr postdose by oral glucose tolerance test. The class given is functional, C57BL6. Also on record: scale not given: the % may be the effect or the level left. In outline:
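Normal C57BL6 mice dosed by oral gavage at 50 mg/kg, with water as vehicle. Oral glucose at 1 g/kg 30 min after dosing. Plasma glucose read by glucose meter at 0 h and at 0.5, 1, 2 and 4 h post-dose. Reported as % reduction from vehicle control at the stated time, with significance at p < 0.05 or the p-value given.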

The test system of data set [21] is Mus musculus. In words: Reduction in glucose excursion in C57BL/6 mouse at 10 mg/kg, iv administered 30 mins before glucose challenge measured at 2 hrs postdose by oral glucose tolerance test. The class given is functional, C57BL6. Also on record: scale not given: the % may be the effect or the level left. Summed up: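 Normal C57BL6 mice, compound given IV at 10 mg/kg. Oral glucose at 1 g/kg 30 min after dosing. Plasma glucose read by glucose meter at 0 h and at 0.5, 1, 2 and 4 h post-dose. Reported as % reduction from vehicle control at the stated time, with significance at p < 0.05 or the p-value given.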

A short description of data set [22]: Intrinsic solubility in neutral pH by HPLC analysis. The class given is physicochemical.
The subject of data set [23] is Mus musculus. In words: Reduction in glucose excursion in C57BL/6 mouse at 50 mg/kg, po in water administered 30 mins before glucose challenge measured at 1 hr postdose by oral glucose tolerance test. Also on record: scale not given: the % may be the effect or the level left. The class given is functional, C57BL6. In outline:
as §1

Data set [24] concerns Mus musculus. In words: Reduction in glucose excursion in C57BL/6 mouse at 50 mg/kg, po in water administered 30 mins before glucose challenge measured at 2 hrs postdose by oral glucose tolerance test. Also on record: scale not given: the % may be the effect or the level left. The class given is functional, C57BL6. In outline: as §1

Take `COc1ccc2nc(NC(=O)C(CC3CCCC3)c3ccc(S(N)(=O)=O)cc3)sc2n1` (stereo unspecified): the Activity is 897 nM in data set [1] and 22% with Mus musculus [4]. Further, in [2], the half-life was found to be 23.1 min. Further, in [3], the solubility is < 2 µg/mL. In data set [5], the logPm is recorded as -4.4.
Consider `COc1ccc2nc(NC(=O)[C@H](CC3CCCC3)c3ccc(S(=O)(=O)N4CCN(C)CC4)cc3)sc2n1`, for which the Activity in [1] was 23 nM; with Mus musculus [14], “Dose-dependent effect”. The highest concentration (Cmax) in data set [6] stood at 4.3 µM; in data set [7], 44.5 µM; in data set [8] it was 218 µM; in [9], 34.6 µM. Besides, the AUC(0-t) at 24 h came to 52.4 µM·h in data set [10], 511 µM·h in data set [11], 3230 µM·h in data set [12] and 167 µM·h in [13]. The result with Mus musculus [15] and in the data set on Mus musculus [16] was inactive. Further, the result in the data set with Mus musculus [17], in the data set on Mus musculus [18] and in the data set with Mus musculus [19] was Active.
Consider `COc1ccc2nc(NC(=O)C(CC3CCCC3)c3ccc(S(=O)(=O)N4CCNCC4)cc3)sc2n1.Cl` (stereo unspecified), for which the Activity stood at 50 nM in data set [1], 22% with Mus musculus [20] and 26% in the data set with Mus musculus [21]. Further, the half-life in [2] is < 1.5 min. Besides, the logPm in data set [5] is given as -4.9.
On to `COc1ccc2nc(NC(=O)C(CC3CCCC3)c3ccc(S(=O)(=O)NCC(=O)O)cc3)sc2n1` (stereo unspecified), for which the Activity in [1] was 1860 nM; in the data set with Mus musculus [23], 26%; in the data set with Mus musculus [24], 20%. Besides, the half-life in data set [2] was found to be 27.2 min. The solubility in data set [22] is > 570 µg/mL. In addition, the logPm in [5] is -4.4.
